In the RNAGym collection of RNA variant scans (doi:10.1126/science.aae0568) one finds yeast fitness data, which are given here for 38 variants.

This sample holds only a part of the variants without activity.

B1: tRNA (parent)
chain: GUUCCGUUGGCGUAAUGGUAACGCGUCUCCCUCCUAAGGAGAAGACUGCGGGUUCGAGUCCCGUACGGAACG

Variants of B1 are the subject of this series. As to the kind of experiment: yeast fitness relative to wild type (ratio to wild type); higher = fitter; tRNA-Arg(CCU), competitive growth, 37 C, YPD. The gist of the method: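 A pool of Saccharomyces cerevisiae strains, each with a tRNA-Arg(CCU) gene variant at the native genomic locus, was competed in YPD at 37°C for 24 hours across six parallel replicates. The variants had been chemically synthesised at a 3% per-site mutation rate over 69 sites, and gene amplicons before and after competition were read by 100-nucleotide paired-end sequencing. Darwinian fitness relative to wild type rested on changes in genotype frequencies. Genotypes required ≥ 100 starting reads, and estimates < 0.5 were set to 0.5.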
Consider GUUCCGUUGGCGUAAUGGUAACGCGUCUCCCUCCUAAGGAGACGACUGCGGGUUCGAGUACCGUACGGAACG [A43C C60A], for which the yeast fitness was 0.591.
With GUUCCGUUGGCGUAAUGGUAACGCGUCUCCCUCCUAAGGAGACGACUGCGGGUUCGAGUGCCGUACGGAACG [A43C C60G] the figure was 0.953.
With GUUCCGUUGGCGUAAUGGUAACGCGUCUCCCUCCUAAGGAGUAGACGGCGGGUUCGCGUCACGUACGGAACG [A42U U47G A57C C61A] the figure was no more than 0.5; with GUUCCGUUGGCGUAAUGGUAACGCGUCUCCCUCCUAAGGAGACCACUGCGGGUUGGAGUCCUGUACGGAACG [A43C G44C C55G C62U], 0.661.
Turning to GUUCCGUUGGCGUAAUGGUAACGCGUCUCCCUCCUAAGGAGACGACUGCGGGUUCGACUCCCGUACGGAACG [A43C G58C], the yeast fitness came to 1.03.
As to GUUCCGUUGGCGUAAUGGUAACGCGUCUCCCUCCUAAGGAGACGACUGCGGGUUCGAGUCCCGUACGGUCCG [A43C A69U A70C], the yeast fitness was 1.03.
With GUUCCGUUGGCGUAAUGGUAACGCGUCUCCCUCCUAAGGAGUAGACUGCGGGUUCGAGUCCCCUACGGAACG [A42U G63C] the figure was 0.715.
On to GUUCCGUUGGCGUAAUGGUAACGCGUCUCCCUCCUAAGGAGUAGACUGCGGGUUCGAGUCCCGUACUGAACG [A42U G67U], for which the yeast fitness stood at 0.813.
With GUUCCGUUGGCGUAAUGGUAACGCGUCUCCCUCCUAAGGAGUAGACUGCGGGUUCGAGUCCCGUACAGAACG [A42U G67A] the figure was 0.758.
The same measure for GUUCCGUUGGCGUAAUGGUAACGCGUCUCCCUCCUAAGGAGUAGACUGCAGGUUCGAGUGCCGCACGGAACG [A42U G50A C60G U64C]: no more than 0.5.
With GUUCCGUUGGCGUAAUGGUAACGCGUCUCCCUCCUAAGGAGUACACUGCGGGUACGAGUCCCGUACGGAACG [A42U G44C U54A] the figure was no more than 0.5; with GUUCCGUUGGCGUAAUGGUAACGCGUCUCCCUCCUAAGGAGUAGACUGCGGGUGCGAGUCCCGUACGGAACG [A42U U54G], 0.605.
For the variant GUUCCGUUGGCGUAAUGGUAACGCGUCUCCCUCCUAAGGAGUAGACUGCGGGUCCGAGUCCCGUACGGAACG [A42U U54C], the yeast fitness worked out at 0.897.
With GUUCCGUUGGCGUAAUGGUAACGCGUCUCCCUCCUAAGGAGUAGACUGCGGGUUCGAGACCCGGACGGAACG [A42U U59A U64G] the figure was no more than 0.5; with GUUCCGUUGGCGUAAUGGUAACGCGUCUCCCUCCUAAGGAGUAGACUACGGGUCCGAGUCCCGUACGGAACG [A42U G48A U54C], 0.696.
The same measure for GUUCCGUUGGCGUAAUGGUAACGCGUCUCCCUCCUAAGGAGUACUCUGGGGGUUCGAGUCCCGUACGGAACG [A42U G44C A45U C49G]: no more than 0.5; for GUUCCGUUGGCGUAAUGGUAACGCGUCUCCCUCCUAAGGAGACGACUGCGGGUUCGUGUCCGGUACGGAACG [A43C A57U C62G]: 0.571; for GUUCCGUUGGCGUAAUGGUAACGCGUCUCCCUCCUAAGGAGACGACUGUGGGUUGGAGUCCCGUACGGAACG [A43C C49U C55G]: 0.519.
The same measure for GUUCCGUUGGCGUAAUGGUAACGCGUCUCCCUCCUAAGGAGUAGACUGCGGGUUCGAAUCGCGUACGGAUCG [A42U G58A C61G A70U]: no more than 0.5; for GUUCCGUUGGCGUAAUGGUAACGCGUCUCCCUCCUAAGGAGUAGACUGCGGCUUCGAGUCCCGUACGGAGCG [A42U G52C A70G]: 0.521; for GUUCCGUUGGCGUAAUGGUAACGCGUCUCCCUCCUAAGGAGUAGACUGCAGGUUCGAGUCCCCUACAGAACG [A42U G50A G63C G67A]: no more than 0.5.
Take GUUCCGUUGGCGUAAUGGUAACGCGUCUCCCUCCUAAGGAGACGACUCCGGGUUCGGGUCCCGUACGGAACG [A43C G48C A57G]: the yeast fitness stood at 0.817.
For GUUCCGUUGGCGUAAUGGUAACGCGUCUCCCUCCUAAGGAGACGACUGUGGGUUCGAGUCCGGUACGGAACG [A43C C49U C62G], the yeast fitness is 0.561.
With GUUCCGUUGGCGUAAUGGUAACGCGUCUCCCUCCUAAGGAGACGAAUCCGGGUUCGAGUCCCGUACGGAACG [A43C C46A G48C] the figure was 0.851; with GUUCCGUUGGCGUAAUGGUAACGCGUCUCCCUCCUAAGGAGACGGCUGCGGGUUCGAGUCCCGUACAGAACG [A43C A45G G67A], 0.659.
The same measure for GUUCCGUUGGCGUAAUGGUAACGCGUCUCCCUCCUAAGGAGUAGACCGCGAGUUCGAGUCCCGUACGGACCG [A42U U47C G51A A70C]: 0.502; for GUUCCGUUGGCGUAAUGGUAACGCGUCUCCCUCCUAAGGAGACGACUGCGGGUUCGAGUCCCGUACGGAACG [A43C]: 0.997.
The same measure for GUUCCGUUGGCGUAAUGGUAACGCGUCUCCCUCCUAAGGAGUAAACUGCGAGUUCGAGUCCCGUACGGAACG [A42U G44A G51A]: 0.669; for GUUCCGUUGGCGUAAUGGUAACGCGUCUCCCUCCUAAGGAGACGACUGAGGGUUCGAGUCCCGUAAGGAACG [A43C C49A C66A]: no more than 0.5.
Consider GUUCCGUUGGCGUAAUGGUAACGCGUCUCCCUCCUAAGGAGACGACUGCGGGUUCGAGUCCCGUACGGAUCG [A43C A70U], for which the yeast fitness stood at 1.06.
With GUUCCGUUGGCGUAAUGGUAACGCGUCUCCCUCCUAAGGAGACGACUGCGGGUUCGCGUCCCGUACGGAUCG [A43C A57C A70U], the yeast fitness came to 0.53.
With GUUCCGUUGGCGUAAUGGUAACGCGUCUCCCUCCUAAGGAGACGACUGCCGGUUCGAGUCCCGUACGGAUCG [A43C G50C A70U] the figure was 0.574; with GUUCCGUUGGCGUAAUGGUAACGCGUCUCCCUCCUAAGGAGUAGACUGCAGGUUCGAGUCCCGUACGGAACG [A42U G50A], 0.743; with GUUCCGUUGGCGUAAUGGUAACGCGUCUCCCUCCUAAGGAGACGACUGCGGGUUUGAGUCCCGUACCGAACG [A43C C55U G67C], 0.556.
On to GUUCCGUUGGCGUAAUGGUAACGCGUCUCCCUCCUAAGGAGUAGACUGCGGGUUCGAGCCCCGUACGGAACG [A42U U59C], for which the yeast fitness was 1.01.
With GUUCCGUUGGCGUAAUGGUAACGCGUCUCCCUCCUAAGGAGUAGACUGCGGGUUCGAGGCCCGUACGGAACG [A42U U59G] the figure was 0.75; with GUUCCGUUGGCGUAAUGGUAACGCGUCUCCCUCCUAAGGAGUAGACUGCGGGUUCGAGACCCGUACGGAACG [A42U U59A], 0.668.
With GUUCCGUUGGCGUAAUGGUAACGCGUCUCCCUCCUAAGGAGUAGACAGCGGGAUCGAGUCCCGUACGGAACG [A42U U47A U53A] the figure was 0.727.
